Rows were chosen to be rich in hits. Some 4.1% of all compounds tested hit in one or more screens of this group.
AHR activator – activates the human aryl hydrocarbon receptor; AHR-responsive luciferase reporter cells, luminescence; activation, % at 5 µM; actives 2.5% (n = 320,000); AID 2796; in the data active means activation above about 47%;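 further: 0% = vehicle wells and 100% = reference agonist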
Target sequence (P35869 whole entry, looked up): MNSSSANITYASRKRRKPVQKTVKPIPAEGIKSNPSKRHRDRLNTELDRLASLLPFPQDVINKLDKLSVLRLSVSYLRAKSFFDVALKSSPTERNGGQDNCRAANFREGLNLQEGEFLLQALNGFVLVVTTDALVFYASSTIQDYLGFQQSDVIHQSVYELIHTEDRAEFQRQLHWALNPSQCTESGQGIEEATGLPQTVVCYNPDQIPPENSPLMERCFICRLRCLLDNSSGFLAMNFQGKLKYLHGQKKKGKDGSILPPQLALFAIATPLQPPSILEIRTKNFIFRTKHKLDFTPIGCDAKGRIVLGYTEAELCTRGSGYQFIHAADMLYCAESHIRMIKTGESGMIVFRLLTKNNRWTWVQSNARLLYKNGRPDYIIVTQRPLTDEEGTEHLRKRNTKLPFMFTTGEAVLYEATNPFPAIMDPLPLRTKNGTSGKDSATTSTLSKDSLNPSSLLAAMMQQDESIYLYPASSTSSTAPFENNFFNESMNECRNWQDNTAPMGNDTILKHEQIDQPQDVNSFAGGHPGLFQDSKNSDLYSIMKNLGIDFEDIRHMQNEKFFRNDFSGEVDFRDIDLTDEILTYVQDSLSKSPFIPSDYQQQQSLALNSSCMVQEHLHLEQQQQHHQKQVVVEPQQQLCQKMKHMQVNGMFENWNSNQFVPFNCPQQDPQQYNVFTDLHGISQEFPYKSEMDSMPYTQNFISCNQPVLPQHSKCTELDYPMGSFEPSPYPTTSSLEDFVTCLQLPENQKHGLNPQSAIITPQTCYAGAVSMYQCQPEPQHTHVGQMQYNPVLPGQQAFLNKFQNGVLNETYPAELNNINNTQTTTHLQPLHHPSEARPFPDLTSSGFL
Efflux pump mplx – inhibitors of Candida antifungal efflux pumps expressed in yeast. actives 0.44% (n = 330,000). inhibition, % at 10 µM. S. cerevisiae Candida pump triplex, Nile Red efflux;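 active means plate passing quality check with inhibition over a set limit, or well fluorescence over plate mean plus 4 SD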;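 further: Nile Red retained in pooled yeast measured as flow cytometry median fluorescence; 0% = buffer negative control and 100% = Enniatin B positive control; higher means more Nile Red kept so more efflux inhibition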
TbMetRS inhib – blocks T. brucei methionyl-tRNA synthetase activity; purified T. brucei MetRS, ATP depletion, Kinase-Glo luminescence; inhibition, % at 11.9 µM; actives 0.4% (n = 360,000);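 active means inhibition above a per-plate cutoff of the control wells' mean inhibition plus 3 SD, cut at about 5.5% in these data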;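 further: 0% = DMSO wells median and 100% = median of wells with control inhibitor compound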
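Material: T. brucei methionyl-tRNA synthetase, purified; reagent: substrates ATP, L-methionine and bulk Escherichia coli tRNA; dosing: 11.9 µM single point; timing: 15 min plus 2 h at 25 °C; detection: luminescence of leftover ATP; evaluation: % inhibition; control set: DMSO-only wells as low control; replicates: singlicate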
TAG inh – reduces triacylglycerol accumulation in H9c2 cells; actives 0.66% (n = 230,000); inhibition, % at 12.5 µM; AID 651582; Nile Red lipid (TAG) fluorescence; cells loaded with 200 µM oleic acid;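 active means pattern-corrected inhibition of lipid staining of at least 50% with the nuclear-stain viability signal not falling by more than 50%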;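 further: 0% = DMSO wells and 100% = triacsin C control wells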
SMARCA2 act – increases SMARCA2 function in MMTV reporter cells | MG213 cells, MMTV-luciferase reporter, dexamethasone, overnight | activation, % at 9.1 µM | actives 1% (n = 370,000) | AID 652017; in the data active means activation above about 7.8%;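 further: 0% = vehicle wells and 100% = reference activator wells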
TbMetRS confirm – Trypanosoma brucei MetRS inhibition confirmed | shares compounds with TbMetRS inhib | inhibition, % at 11.9 µM | AID 624412 | actives 93% (n = 1,400) | T. brucei MetRS enzyme, luminescence (ATP depletion); in the data active means inhibition above about 7%
Jurkat tox – Jurkat T cell cytotoxicity for MetRS hits. inhibition, % at 8.3 µM. shares compounds with TbMetRS inhib. Jurkat cells viability, ATP luminescence. AID 624413. actives 12% (n = 1,400); in the data active means inhibition above about 15%;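 further: 0% = vehicle and 100% = reference inhibitor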
TbMetRS FP orth – inhibits T. brucei methionyl tRNA synthetase in orthogonal FP test | shares compounds with TbMetRS inhib | purified T. brucei MetRS, fluorescence polarization | inhibition, % at 11.9 µM | actives 44% (n = 1,400); in the data active means inhibition above about 17%;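 further: 0% = vehicle wells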
Numbers without * were called inactive; . = no result given.

SMILES	AHR activator	Efflux pump mplx	TbMetRS inhib	TAG inh	SMARCA2 act	TbMetRS confirm	Jurkat tox	TbMetRS FP orth
COc1cc(NC(=O)C2CCCN(S(=O)(=O)c3cc(OC)ccc3OC)C2)cc(OC)c1 (stereo not drawn)	.	.	.	.	-7	.	.	.
CCOCCCNc1ncnc2c1[nH]c1ccccc12	50*	0	55*	-29	-2	76*	13	52*
COc1cc(CNCCN2CCOCC2)ccc1OCc1ccc(Cl)cc1Cl	4	0	7.0*	36	-1	15*	17*	8
Cc1cccc2nc(CSc3nc4ccc([N+](=O)[O-])cc4[nH]3)cn12	21	0	0	.	-1	.	.	.
COC(=O)[C@]12C[C@H](CC(=O)NCC34CC5CC(CC(C5)C3)C4)C(=O)N(Cc3ccc4c(c3)OCO4)C1=C[C@H](COCc1ccccc1)O[C@@H]2C	.	.	.	.	-5	.	.	.
CC/C(=N/O)C(=O)c1ccc(Br)cc1	-5	0	6.2*	1	0	19*	-3	11
CCSc1nsc(NC(=O)Nc2ccccc2F)n1	78*	0	7.0*	-5	3	13*	5	6
Cc1cc(C)cc(Cn2c3ccc(NC(=S)NCc4ccccc4F)cc3c(=O)n2C)c1	.	.	8.5*	14	-2	33*	-7	16
Nc1c(C(=O)O)sc2nc3c(cc12)CCCC3	4	0	0	2	-3	.	.	.
CCOC(=O)c1sc(NC(=O)Nc2ccccc2)cc1C	-6	0	11*	.	-3	28*	15	36*
CCc1ccc(OCC(=O)NNC(=O)c2ccc(-n3cncn3)c([N+](=O)[O-])c2)cc1	.	.	5.9*	8	0	35*	-8	17*
CC1CCCN(CCCOc2ccc(Br)cc2Cl)C1 (stereo not drawn)	1	0	17*	17	1	30*	23*	11
O=C(CSc1nnc(COc2ccc(Cl)cc2)n1Cc1ccco1)Nc1ccc(OCc2ccccc2)cc1	.	.	.	.	-2	.	.	.
COP(=O)(OC)C(Nc1cc(Cl)cc(Cl)c1)c1cccc(O)c1 (stereo not drawn)	1	0	5.7*	4	-1	15*	-1	4
CC(C)[C@H](NC(=O)c1ccc(Cl)cc1Cl)C(=O)N1CCC[C@H]1C(=O)NCCc1ccccc1Cl	.	.	.	.	4	.	.	.
CCn1c(SCC(=O)c2c[nH]c3ccccc23)nc2cc(S(=O)(=O)N3CCOCC3)ccc21	38	0	18*	.	-2	82*	2	60*
COc1cc(C2C(C#N)=C(N)Oc3cc(C)n(CCc4ccccc4)c(=O)c32)cc2c1OCO2 (stereo not drawn)	8	0	85*	11	-3	11*	0	6
O=S1(=O)c2ccc(N3CC[C@@H](O)C3)cc2O[C@@H]2CCN1C2	.	.	.	.	-3	.	.	.
COc1cccc(CNC(=O)CN2CCCc3ccccc32)c1OC	.	.	.	.	2	.	.	.
OC(COc1ccc(Cl)cc1Cl)Cn1ccnc1 (stereo not drawn)	47*	0	6.0*	.	-1	14*	-1	4
COC(=O)c1ccc(CSc2nnc(Nc3ccc(C)cc3)s2)o1	4	0	7.5*	.	0	14*	1	8
Cc1ccc2nc(SCC(=O)NCc3ccc(F)cc3)[nH]c2c1	47	0	18*	.	-3	22*	-1	6
Cc1cccc(NC(=O)n2ccc3ccc(-c4ccc5cc[nH]c5c4)cc32)c1	.	.	.	.	-4	.	.	.
CN(C)c1ccc(-c2[nH][nH]c(=O)c2NC(=O)c2ccccn2)cc1	.	.	28*	.	-2	1	9	4
CC(=O)Nc1ccc(NC(=O)C(C)OC(=O)/C=C/c2cn(-c3ccccc3)nc2-c2cccnc2)cc1 (stereo not drawn)	5	0	0	.	-2	.	.	.
SMILES	AHR activator	Efflux pump mplx	TbMetRS inhib	TAG inh	SMARCA2 act	TbMetRS confirm	Jurkat tox	TbMetRS FP orth
FC(F)(F)Oc1ccc(Cn2ccc3ccc(-c4ccc5ccn(Cc6ccccc6)c5c4)cc32)cc1	.	.	.	.	-2	.	.	.
CC(C)Cc1nnc(NC(=O)Nc2ccccc2)s1	17	0	16*	5	-1	32*	-4	11
C=CCN(C(=O)[C@@H](C)[C@@H](O)c1ccc(Cl)cc1)c1ccccc1	.	.	.	.	-2	.	.	.
COc1cccc(NC(=S)NCc2ccncc2)c1	7	0	-1	.	3	.	.	.
O=C(NNS(=O)(=O)c1ccc(F)cc1)c1sccc1-n1cccc1	-3	0	0	2	-2	.	.	.
Cc1ccc(NC(=O)/C=N/OCC(=O)NCc2ccccc2Cl)cc1	3	0	16*	-9	0	29*	-11	12
Cc1ccccc1CN1CCCCC(NC(=O)c2ccc(COc3ccccc3)cc2)C1=O (stereo not drawn)	.	.	.	.	-4	.	.	.
Cn1c(/C(C#N)=C/c2ccc(O)cc2)nc2ccccc21	2	0	0	-7	6	.	.	.
COc1ccc(N2CCN(C(=O)c3ccc(Br)cc3)CC2)c([N+](=O)[O-])c1	0	1	2	-23	-2	.	.	.
C=CCN(CC#Cc1ccccc1)CC=C	.	.	.	.	0	.	.	.
O=S(=O)(c1ccc2nc(SCc3ccc(Cl)cc3)[nH]c2c1)N1CCOCC1	10	0	12*	.	-3	18*	0	19*
CCOC(=O)[C@]12CCCC=C1N(Cc1ccc(OC)cc1)C(=O)[C@@H]2CC(=O)N1CCCCC1	.	.	.	.	-4	.	.	.
O=C(CN1C(=O)/C(=C2\SC(=S)N(CCS(=O)(=O)O)C2=O)c2ccccc21)Nc1cccc(Br)c1	1	0	19*	.	-1	20*	-5	1
O=C(Nc1ccc2c(c1)Cc1ccccc1-2)NC1CCCCN(Cc2ccc(Cl)cc2)C1=O (stereo not drawn)	.	.	.	.	-1	.	.	.
Nc1[nH]c(C(=O)c2ccccc2)c(-c2ccccc2Cl)c1C(=O)NCCc1c[nH]c2ccccc12	.	.	.	.	2	.	.	.
COC(=O)[C@]12C[C@H](CC(=O)N3CCSCC3)C(=O)N(CCC3=CCCCC3)C1=C[C@H](C(C)C)O[C@@H]2C1CC1	.	.	.	.	7	.	.	.
O=C(Nn1c(-c2ccc(Br)cc2)nc2ccccc2c1=O)c1ccc([N+](=O)[O-])cc1	62*	0	8.7*	2	0	18*	6	4
CCOC(=O)CNC(=O)N1CCC(CCC(=O)N(C)Cc2ccccc2)CC1	-2	0	5.7*	-1	-1	3	-7	-3
Cn1c(CSc2nc3ccc(Br)cc3[nH]2)nc2ccccc21	3	0	12*	.	0	18*	8	12
O=C(NC(=S)Nc1cccc(NC(=O)c2ccccc2Cl)c1)c1cccs1	-2	-7	0	.	4	.	.	.
CCn1c(-c2ccccc2O)n[nH]c1=S	-1	0	-1	.	1	.	.	.
OCC(CCc1c[nH]c2ccccc12)c1c[nH]c2ccccc12 (stereo not drawn)	.	.	.	.	-7	.	.	.

Bioassay records (PubChem BioAssay)
